Measurements taken from ChEMBL document CHEMBL5696442, “Discovery of type II inhibitors of TGFβ-activated kinase 1 (TAK1) and mitogen-activated protein kinase kinase kinase kinase 2 (MAP4K2)” (J Med Chem, 2015).

Legend:
[1] = molecular target: Ribosomal protein S6 kinase alpha-1 (Homo sapiens) (UniProt Q15418); test: Inhibition of RSK1 domain2 Lys2 labeling site in human A-375 cells at 5 uM by KiNativ Profiling analysis relative to control; type: cell-based
Procedure, shortened: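 Live A375 melanoma cells treated with compound at 5 or 0.5 μM, then lysed. Lysate kinases were labeled with a lysine-reactive ATP or ADP-biotin probe. Inhibition was read as protection of labeling sites from the probe.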

[2] = molecular target: T1, Serine/threonine-protein kinase TAO2 (Homo sapiens) (UniProt Q9UL54); test: Inhibition of TAO2 Lys2 labeling site in human A-375 cells at 5 uM by KiNativ Profiling analysis relative to control; type: cell-based
T1 sequence (whole entry): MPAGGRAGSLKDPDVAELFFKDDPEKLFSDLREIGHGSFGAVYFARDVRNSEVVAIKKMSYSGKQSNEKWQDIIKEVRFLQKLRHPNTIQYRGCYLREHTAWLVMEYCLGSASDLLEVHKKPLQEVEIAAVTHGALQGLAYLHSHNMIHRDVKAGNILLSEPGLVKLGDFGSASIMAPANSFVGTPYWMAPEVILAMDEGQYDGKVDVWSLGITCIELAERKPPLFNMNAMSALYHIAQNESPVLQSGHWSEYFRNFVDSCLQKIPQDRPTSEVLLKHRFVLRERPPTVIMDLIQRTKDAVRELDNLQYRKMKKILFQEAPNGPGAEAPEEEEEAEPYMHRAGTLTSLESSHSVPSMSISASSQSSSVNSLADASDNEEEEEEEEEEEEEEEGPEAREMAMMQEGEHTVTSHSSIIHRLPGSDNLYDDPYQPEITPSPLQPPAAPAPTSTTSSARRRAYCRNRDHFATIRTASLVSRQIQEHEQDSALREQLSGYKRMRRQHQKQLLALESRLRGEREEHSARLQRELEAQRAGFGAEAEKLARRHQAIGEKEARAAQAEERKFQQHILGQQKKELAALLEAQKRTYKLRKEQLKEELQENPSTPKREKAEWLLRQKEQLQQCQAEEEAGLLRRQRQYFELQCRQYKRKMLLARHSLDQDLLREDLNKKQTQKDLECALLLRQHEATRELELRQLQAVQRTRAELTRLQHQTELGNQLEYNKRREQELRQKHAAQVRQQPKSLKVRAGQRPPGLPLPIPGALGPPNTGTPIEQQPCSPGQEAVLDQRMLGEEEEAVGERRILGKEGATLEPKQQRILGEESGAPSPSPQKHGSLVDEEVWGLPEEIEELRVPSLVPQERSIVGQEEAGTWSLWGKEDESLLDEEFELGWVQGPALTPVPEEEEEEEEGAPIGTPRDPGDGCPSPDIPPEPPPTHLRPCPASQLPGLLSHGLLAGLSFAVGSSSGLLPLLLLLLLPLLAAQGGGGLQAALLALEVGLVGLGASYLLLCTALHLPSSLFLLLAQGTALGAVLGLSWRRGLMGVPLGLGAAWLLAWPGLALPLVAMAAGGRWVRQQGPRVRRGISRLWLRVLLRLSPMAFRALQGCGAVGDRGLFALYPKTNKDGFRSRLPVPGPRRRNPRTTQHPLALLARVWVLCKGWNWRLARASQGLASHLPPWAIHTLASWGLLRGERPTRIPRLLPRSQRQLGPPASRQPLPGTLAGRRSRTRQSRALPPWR

[3] = molecular target: Serine/threonine-protein kinase WNK4 (Homo sapiens) (UniProt Q96J92); test: Inhibition of Wnk4 Lys2 labeling site in human A-375 cells at 0.05 uM by KiNativ Profiling analysis relative to control; type: cell-based
[4] = molecular target: 5'-AMP-activated protein kinase catalytic subunit alpha-1 (Homo sapiens) (UniProt Q13131); test: Inhibition of AMPKa1 Lys1 labeling site in human A-375 cells at 5 uM by KiNativ Profiling analysis relative to control; type: cell-based
Procedure, shortened: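 Live A375 melanoma cells were treated with compound at 5 or 0.5 μM, then lysed. The lysates were labeled with a lysine-reactive ATP or ADP-biotin probe. Kinase protection from probe labeling was measured by KiNativ.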

[5] = molecular target: Cyclin-dependent kinase 4 (Homo sapiens) (UniProt P11802); test: Inhibition of CDK4 Lys2 labeling site in human A-375 cells at 5 uM by KiNativ Profiling analysis relative to control; type: cell-based
Procedure, shortened: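 Live A375 melanoma cells were treated with compound at 5 or 0.5 μM. The cells were then lysed, and the lysates were labeled with a lysine-reactive ATP or ADP-biotin acyl probe (KiNativ). Inhibition is the compound's protection of each kinase labeling-site peptide from probe labeling, relative to untreated control.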

[6] = molecular target: T2, Inhibitor of nuclear factor kappa-B kinase subunit alpha (Homo sapiens) (UniProt O15111); test: Inhibition of IKKa Lys2 labeling site in human A-375 cells at 0.5 uM by KiNativ Profiling analysis relative to control; type: cell-based
T2 sequence (whole entry): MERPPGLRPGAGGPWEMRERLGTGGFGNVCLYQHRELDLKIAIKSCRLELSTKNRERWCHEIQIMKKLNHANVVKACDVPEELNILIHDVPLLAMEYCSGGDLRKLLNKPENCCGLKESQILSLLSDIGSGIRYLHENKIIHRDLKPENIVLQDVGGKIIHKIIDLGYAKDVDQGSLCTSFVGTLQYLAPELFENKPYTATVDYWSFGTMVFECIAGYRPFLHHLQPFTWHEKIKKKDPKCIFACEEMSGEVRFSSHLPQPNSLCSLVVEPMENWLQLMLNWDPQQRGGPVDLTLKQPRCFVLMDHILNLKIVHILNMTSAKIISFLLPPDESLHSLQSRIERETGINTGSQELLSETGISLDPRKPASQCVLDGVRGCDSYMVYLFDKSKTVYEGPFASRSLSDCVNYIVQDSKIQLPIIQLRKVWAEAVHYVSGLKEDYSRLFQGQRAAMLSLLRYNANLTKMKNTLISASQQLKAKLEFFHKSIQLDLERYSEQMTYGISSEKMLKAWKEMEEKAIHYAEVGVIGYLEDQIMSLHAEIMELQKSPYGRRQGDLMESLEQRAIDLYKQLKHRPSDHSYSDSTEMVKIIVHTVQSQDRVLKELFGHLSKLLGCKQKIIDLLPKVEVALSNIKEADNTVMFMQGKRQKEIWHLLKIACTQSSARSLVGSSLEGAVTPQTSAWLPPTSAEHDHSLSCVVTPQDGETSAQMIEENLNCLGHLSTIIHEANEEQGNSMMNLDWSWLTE

[7] = molecular target: Serine/threonine-protein kinase Chk2 (Homo sapiens) (UniProt O96017); test: Inhibition of CHK2 Lys1 labeling site in human A-375 cells at 0.05 uM by KiNativ Profiling analysis relative to control; type: cell-based
[8] = molecular target: Serine/threonine-protein kinase MARK2 (Homo sapiens) (UniProt Q7KZI7); test: Inhibition of MARK2 Lys2 labeling site harbouring DLKAENLLLDADMNIK in human A-375 cells at 0.05 uM by KiNativ Profiling analysis relative to control; type: cell-based
[9] = Inhibition of p70S6K ATP Loop labeling site harbouring GGYGKVFQVR in human A-375 cells at 0.05 uM by KiNativ Profiling analysis relative to control; settings: condition cancer

Chain of Serine/threonine-protein kinase WNK4 (Homo sapiens) (Q96J92 whole entry): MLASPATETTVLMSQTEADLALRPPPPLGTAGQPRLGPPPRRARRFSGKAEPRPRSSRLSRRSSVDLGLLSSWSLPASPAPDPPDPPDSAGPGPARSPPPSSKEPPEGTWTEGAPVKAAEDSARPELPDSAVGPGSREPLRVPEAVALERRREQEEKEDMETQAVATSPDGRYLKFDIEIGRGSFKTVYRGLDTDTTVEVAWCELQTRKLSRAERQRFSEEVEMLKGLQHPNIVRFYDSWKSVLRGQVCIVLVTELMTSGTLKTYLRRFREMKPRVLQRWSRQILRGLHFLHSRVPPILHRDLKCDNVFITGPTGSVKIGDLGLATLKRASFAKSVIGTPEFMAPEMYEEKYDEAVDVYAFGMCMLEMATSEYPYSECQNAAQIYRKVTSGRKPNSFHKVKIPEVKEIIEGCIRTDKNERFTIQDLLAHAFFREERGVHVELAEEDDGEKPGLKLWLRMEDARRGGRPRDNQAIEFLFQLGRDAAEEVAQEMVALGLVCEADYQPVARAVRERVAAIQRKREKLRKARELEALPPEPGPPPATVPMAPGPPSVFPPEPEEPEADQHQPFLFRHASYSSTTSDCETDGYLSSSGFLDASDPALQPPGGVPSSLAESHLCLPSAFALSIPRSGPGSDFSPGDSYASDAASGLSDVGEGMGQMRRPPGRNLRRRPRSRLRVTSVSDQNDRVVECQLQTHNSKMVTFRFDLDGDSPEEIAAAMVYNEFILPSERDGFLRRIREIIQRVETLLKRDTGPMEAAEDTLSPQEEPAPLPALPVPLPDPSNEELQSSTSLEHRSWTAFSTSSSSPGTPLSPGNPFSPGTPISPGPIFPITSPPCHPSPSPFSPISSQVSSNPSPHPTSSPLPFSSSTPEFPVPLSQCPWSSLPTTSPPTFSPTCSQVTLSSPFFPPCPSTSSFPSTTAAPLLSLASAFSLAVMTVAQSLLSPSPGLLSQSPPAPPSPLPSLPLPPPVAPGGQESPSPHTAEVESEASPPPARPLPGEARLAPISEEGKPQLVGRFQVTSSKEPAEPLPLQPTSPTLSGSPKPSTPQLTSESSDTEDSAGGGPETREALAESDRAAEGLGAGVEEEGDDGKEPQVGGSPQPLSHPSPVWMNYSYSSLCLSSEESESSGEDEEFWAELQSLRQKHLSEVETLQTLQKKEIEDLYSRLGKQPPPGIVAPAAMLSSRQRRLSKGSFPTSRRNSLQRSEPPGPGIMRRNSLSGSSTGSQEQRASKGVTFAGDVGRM
Chain of Serine/threonine-protein kinase MARK2 (Homo sapiens) (Q7KZI7 whole entry): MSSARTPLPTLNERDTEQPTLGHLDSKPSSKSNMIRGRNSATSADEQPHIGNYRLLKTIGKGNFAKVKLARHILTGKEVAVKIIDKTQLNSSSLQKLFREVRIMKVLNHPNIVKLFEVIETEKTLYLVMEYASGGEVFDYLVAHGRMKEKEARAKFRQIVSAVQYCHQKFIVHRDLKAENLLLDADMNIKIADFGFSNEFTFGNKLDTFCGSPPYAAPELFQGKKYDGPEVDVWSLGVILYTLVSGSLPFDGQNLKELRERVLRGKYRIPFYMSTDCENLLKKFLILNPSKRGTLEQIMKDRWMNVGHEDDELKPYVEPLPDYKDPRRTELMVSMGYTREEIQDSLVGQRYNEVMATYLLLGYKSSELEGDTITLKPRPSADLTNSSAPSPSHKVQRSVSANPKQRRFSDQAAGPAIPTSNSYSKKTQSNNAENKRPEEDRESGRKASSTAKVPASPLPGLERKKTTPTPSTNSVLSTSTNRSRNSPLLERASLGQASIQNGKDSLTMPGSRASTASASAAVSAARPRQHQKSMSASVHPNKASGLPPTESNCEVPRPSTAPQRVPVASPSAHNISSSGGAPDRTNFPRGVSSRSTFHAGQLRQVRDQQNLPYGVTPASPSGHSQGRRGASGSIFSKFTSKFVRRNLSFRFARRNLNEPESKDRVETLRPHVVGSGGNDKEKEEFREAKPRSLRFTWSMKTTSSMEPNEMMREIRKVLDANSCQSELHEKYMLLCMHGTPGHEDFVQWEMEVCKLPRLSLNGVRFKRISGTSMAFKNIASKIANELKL
Chain of 5'-AMP-activated protein kinase catalytic subunit alpha-1 (Homo sapiens) (Q13131 whole entry, looked up): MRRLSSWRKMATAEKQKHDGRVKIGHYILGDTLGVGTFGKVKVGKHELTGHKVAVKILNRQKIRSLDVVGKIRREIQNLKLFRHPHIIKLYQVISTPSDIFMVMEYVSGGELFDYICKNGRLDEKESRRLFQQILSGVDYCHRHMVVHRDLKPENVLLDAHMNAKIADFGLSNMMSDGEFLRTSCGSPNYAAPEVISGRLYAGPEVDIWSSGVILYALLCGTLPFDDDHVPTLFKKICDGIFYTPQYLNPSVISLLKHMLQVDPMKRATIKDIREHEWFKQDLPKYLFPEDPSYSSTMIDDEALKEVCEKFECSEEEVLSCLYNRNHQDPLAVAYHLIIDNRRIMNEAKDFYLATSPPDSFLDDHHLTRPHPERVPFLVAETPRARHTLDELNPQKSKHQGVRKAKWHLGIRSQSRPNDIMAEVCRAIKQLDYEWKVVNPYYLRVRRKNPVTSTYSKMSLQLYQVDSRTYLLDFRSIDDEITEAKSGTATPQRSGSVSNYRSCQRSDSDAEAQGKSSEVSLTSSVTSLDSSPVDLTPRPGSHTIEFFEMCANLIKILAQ
Chain of Serine/threonine-protein kinase Chk2 (Homo sapiens) (O96017 whole entry): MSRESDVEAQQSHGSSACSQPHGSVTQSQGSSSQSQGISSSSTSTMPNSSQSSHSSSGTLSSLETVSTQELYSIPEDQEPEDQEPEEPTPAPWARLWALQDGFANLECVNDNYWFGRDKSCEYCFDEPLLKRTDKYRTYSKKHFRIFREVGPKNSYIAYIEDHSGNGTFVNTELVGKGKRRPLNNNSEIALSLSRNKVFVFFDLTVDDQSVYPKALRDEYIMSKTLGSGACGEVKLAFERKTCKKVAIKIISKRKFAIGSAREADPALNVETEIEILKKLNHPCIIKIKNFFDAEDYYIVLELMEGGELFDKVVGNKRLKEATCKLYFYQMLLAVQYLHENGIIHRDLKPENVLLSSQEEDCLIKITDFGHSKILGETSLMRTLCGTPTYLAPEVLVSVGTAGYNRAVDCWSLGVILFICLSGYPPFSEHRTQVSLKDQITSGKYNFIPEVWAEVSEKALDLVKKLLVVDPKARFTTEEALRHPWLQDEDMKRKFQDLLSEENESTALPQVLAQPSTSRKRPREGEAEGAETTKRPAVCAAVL
Chain of Ribosomal protein S6 kinase alpha-1 (Homo sapiens) (Q15418 whole entry, the tested form may be a part): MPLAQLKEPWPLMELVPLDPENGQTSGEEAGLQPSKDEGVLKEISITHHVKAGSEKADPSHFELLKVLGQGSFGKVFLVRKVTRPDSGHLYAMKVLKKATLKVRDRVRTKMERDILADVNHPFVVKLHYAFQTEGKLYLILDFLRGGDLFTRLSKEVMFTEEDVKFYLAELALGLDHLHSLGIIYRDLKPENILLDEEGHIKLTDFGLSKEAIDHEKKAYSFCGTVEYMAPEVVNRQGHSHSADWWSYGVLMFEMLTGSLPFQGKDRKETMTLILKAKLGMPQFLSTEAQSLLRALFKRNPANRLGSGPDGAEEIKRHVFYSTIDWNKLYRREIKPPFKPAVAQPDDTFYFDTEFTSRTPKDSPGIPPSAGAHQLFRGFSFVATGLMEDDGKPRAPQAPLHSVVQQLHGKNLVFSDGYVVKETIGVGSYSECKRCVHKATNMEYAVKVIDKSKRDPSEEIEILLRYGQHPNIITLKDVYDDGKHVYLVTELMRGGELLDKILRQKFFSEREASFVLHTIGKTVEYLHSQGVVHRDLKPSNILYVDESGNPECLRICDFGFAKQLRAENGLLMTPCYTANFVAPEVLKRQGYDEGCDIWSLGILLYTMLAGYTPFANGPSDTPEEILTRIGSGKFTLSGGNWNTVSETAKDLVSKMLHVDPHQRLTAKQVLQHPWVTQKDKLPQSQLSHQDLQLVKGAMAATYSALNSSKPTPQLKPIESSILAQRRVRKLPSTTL
Chain of Cyclin-dependent kinase 4 (Homo sapiens) (P11802 whole entry): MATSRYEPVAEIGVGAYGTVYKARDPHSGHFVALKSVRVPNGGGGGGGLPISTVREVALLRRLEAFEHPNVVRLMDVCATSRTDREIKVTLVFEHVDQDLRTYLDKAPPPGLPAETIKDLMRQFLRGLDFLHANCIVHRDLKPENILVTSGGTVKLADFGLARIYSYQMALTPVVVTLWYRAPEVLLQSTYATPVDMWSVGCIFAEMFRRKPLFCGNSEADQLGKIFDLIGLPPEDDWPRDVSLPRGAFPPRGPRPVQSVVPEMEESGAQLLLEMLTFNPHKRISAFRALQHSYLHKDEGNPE

Structure (SMILES) | inhibition [1] | inhibition [2] | inhibition [3] | inhibition [4] | inhibition [5] | inhibition [6] | inhibition [7] | inhibition [8] | inhibition at 0.05 µM [9]
CCN1CCN(Cc2ccc(NC(=O)c3ccc(C)c(Oc4ccnc5[nH]ccc45)c3)cc2C(F)(F)F)CC1 | 1.8% | 82.5% | 0.1% | 11.6% | 2.9% | 33.4% | -1.9% | 19.5% | 18.9%
CCN1CCN(Cc2ccc(NC(=O)c3ccc(C)c(/C=C/c4cnc5[nH]ccc5c4OC)c3)cc2C(F)(F)F)CC1 | 3.9% | 82.2% | -9.1% | 37% | 6.7% | 13.3% | 2.9% | 11.6% | -14.4%
